The data set concerns MS2 coat protein. Briefly: apparent Kd, MS2 coat protein; higher = weaker binding; RNA-MaP array; FMN 200 µM where present. In outline: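 Each design was made on Illumina sequencing-chip clusters by stalled E. coli RNA polymerase and titrated with SNAP-549-labelled MS2 coat protein from 0.7 or 1.5 nM, doubling to 3 µM, in the absence and then the presence of constant ligand. The buffer was 100 mM Tris-HCl pH 7.5, 80 mM KCl, 4 mM MgCl2, BSA, DTT, yeast tRNA and Tween-20. The apparent Kd is the median of filtered per-cluster fits of binding curves, with green signal normalised to red-channel RNA signal and control-cluster median Fmax.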

Where [1] appears, read: designed as: OFF switch for flavin mononucleotide, no ligand.
Where [2] appears, read: ligand present: flavin mononucleotide, designed as: OFF switch for flavin mononucleotide.
Where [3] appears, read: designed as: ON switch for flavin mononucleotide, no ligand.
Setting [4] is: ligand present: flavin mononucleotide, designed as: ON switch for flavin mononucleotide.

For orientation: apparent Kd means the concentration giving half-maximal binding under the conditions of the assay. With “GAGAGAUAGUAGGAUAUUCUGUACGGGUGACCAGGAGAAGGACUAACAUGAGGAUCACCCAUGUGGCUGGUCAU”, the “apparent Kd” value is, setting by setting: under setting [1], 15.9 nM; under setting [2], 16.2 nM.
For the sequence “GCGUAUUAGGUGUAGCUAGACAUUCAAGAAGGGUGAAGAACAUGAGGAUCACCCAUGUAGUUUUUACAGGAUAUUGAUAUACGC”, the “apparent Kd” value by setting is: under setting [3], 356 nM; under setting [4], 20.4 nM.
On to “GUAGAGUAAGGAUAUCGUGAAUAGGAUAGAAUGGUUAGAAACGAGAAGGUACAUGAGGAUCACCCAUGUAAUGU”, for which the “apparent Kd” value by setting is: under setting [1], 20.7 nM; under setting [2], 21.3 nM.
The like results for “GUAAGCAUGUCAGGAUAUCGCAAUAUCAAACCGUGAGAAGGGACAUGAGGAUCACCCAUGUAUUGUUCGGGAGGACCCAGCUGA” were, in that order, 67.3 nM and 358 nM.
The like results for “CCGGCUGCCGUGAGGAUAUGCCCGCGCGCCCGCGGGCAGAAGGCACAUGAGGAUCACCCAUGUCCUGCGGUCCC” were, in that order, 17.4 nM and 19.9 nM.
In the case of “CAGCAAGUCACAGGAUAUGGUGAUGUACAUGAGGAUCACCCAUGUCCGUCUUCUCUCACAAGAUGCCAGAAGGGUGACUUCCGG”, the “apparent Kd” value under setting [3] was determined as 950 nM and the “apparent Kd” value under setting [4] came out at 135 nM.
“AAGGACUGAGGAUAUGCGCGGGCAAGAUCCUCAAUCCCAAAACAUGAGGAUCACCCAUGUAGAAGGCAGAAAUA”: the “apparent Kd” value runs as follows: under setting [1], 25.8 nM; under setting [2], 22.6 nM.
Take “AUAUAUUAGUUAGGAUAUCUGUAAUUUAUUGAAACAUGAGGAUCACCCAUGUUCAUAAAUUUAUAGGAGAAGGGAUAGAUAUAU”: the “apparent Kd” value under setting [3] stood at 5.17 nM and the “apparent Kd” value under setting [4] amounted to 5.03 nM.
Consider “UUUAUAUAGUAAGGAUAUGUAUUAUUUUUUACAACAGAAGGUACUGACAUGAGGAUCACCCAUGUUUUAGUGUGGGCAUGUAGU”, for which the “apparent Kd” value came out at 296 nM under setting [1] and 364 nM under setting [2].
As to “UUUUAACAUGAGGAUCACCCAUGUGAGGAUAUCGAAAUUUAUAUUAAUAUUAUUUAUUCGAGAAGGCACAUUUU”, the “apparent Kd” value under setting [1] is 120 nM and the “apparent Kd” value under setting [2] came to 145 nM.
Consider “UGGGCUACGUGGUCCGCCAGACGUAGAAGGGUCUACAUGAGGAUCACCCAUGUGACCGUUAGUGGACAGGAUAUACGCGGAGUG”, for which the “apparent Kd” value reads like this: under setting [1], 8.38 nM; under setting [2], 22.8 nM.
Take “UCGUACAUUCGAGGAUAUCGGUGAUAAAUAAUACGAGAAGGCGAUUUUAGGCAUAACGCCUUAGACAUGAGGAUCACCCAUGUA”: the “apparent Kd” value by setting is: under setting [3], 68.1 nM; under setting [4], 55.1 nM.
Regarding “CCGAAUAAGCAGGAUAUCGUAUCGGAAACGAUACGAGAAGGGUUAACAUGAGGAUCACCCAUGUUCCUUAACGG”, the “apparent Kd” value reads like this: under setting [1], 20.3 nM; under setting [2], 24.8 nM.
The like results for “AUGAGUAAAGCAGGAUAUCUAUUGUCUCUGUAACAUGAGGAUCACCCAUGUAGAGAAGGGCUUAGUCAUACACUUCGAAGUUGA” were, in that order, 9.13 nM and 10.1 nM.
On to “GAGUAGUUGAAAGGAUAUUGAUUAUUGUAGGAUCAAGAAGGUUCUAACAUGAGGAUCACCCAUGUAGGACUAUUCCUGUGUAUC”, for which the “apparent Kd” value under setting [3] amounted to 13 nM and the “apparent Kd” value under setting [4] was found to be 10.8 nM.
Taken in the same sequence, the figures for “CGACACCGGGAGAAGGCCAGACGCCGGCGCCCAAUACAACUGAGCUUAUGGAGGAUAUCCCGACAUGAGGAUCACCCAUGUAUC” were 35.5 nM and 10.8 nM.
For the sequence “ACUACUUACUAGGAUAUCAGAGUCGAAAGACUCUGAGAAGGAGUAACAUGAGGAUCACCCAUGUGUCCUAUAGU”, the “apparent Kd” value reads like this: under setting [1], 17.9 nM; under setting [2], 29.4 nM.
For “AAAGUUGGUAGGCCCUCGGCACAUGAGGAUCACCCAUGUAAGGAGGAUAUGCCCGGUACCCGCUGGCAGAAGGCCUUAUAAGAA”, the “apparent Kd” value by setting is: under setting [1], 12.2 nM; under setting [2], 110 nM.
Regarding “GAACGUGACAUGAGGAUCACCCAUGUUGCCUGAGCCAGGUCGUAGGAUAUCCUGUUGAUUAAUUUGGAGAAGGGCGACUGGGAG”, the “apparent Kd” value was 46.5 nM under setting [3] and 18.3 nM under setting [4].
The like results for “GGGUACAUCGGAGGAUAUCAUGUGUAAACAUGAGGAUCACCCAUGUCGUACGAGAGUACGGAGAUUGAGAAGGCCGAUGUACCG” were, in that order, 86.7 nM and 16.6 nM.
The like results for “GGUACCAUCACAGGAUAUGCUUUCCGUUGGGAAGCAGAAGGGUGUAACAUGAGGAUCACCCAUGUGGUGCCCGGGCGUGAGCCC” were, in that order, 135 nM and 15.6 nM.
Turning to “ACGGCAAUCACAGGAUAUGGUUACAUGAGGAUCACCCAUGUCUAGGGUCUAAUUAGGUAUAACUACCAGAAGGGUGAAGGCCUA”, the “apparent Kd” value is 97.1 nM under setting [1] and 80.1 nM under setting [2].
“GCACAACAUGAGGAUCACCCAUGUCUCACAAACCAAGGAUAUGGGCCCGGCCAGGCCGGAUCAGAAGGUGGAAAAU”: the “apparent Kd” value runs as follows: under setting [3], 312 nM; under setting [4], 143 nM.
As for “AUACCACGAGGAUAUCGUCUAUAAUACAUGAGGAUCACCCAUGUUAUAUCUGUAAUGUUUCGAGAAGGCGUUUGUU”, the “apparent Kd” value under setting [1] was 24.3 nM and the “apparent Kd” value under setting [2] was determined as 17.1 nM.
Take “GUAGCAUAAUCAGGAUAUUCAGCGAAUAGAUUGACAUGAGGAUCACCCAUGUGGCGAAAGCCUCGGGAGAAGGGAUAAUGCUAC”: the “apparent Kd” value was 399 nM under setting [3] and 76.8 nM under setting [4].
For the sequence “ACGCAACAUGAGGAUCACCCAUGUGAGGAUAUGUAAAUAGUAAACAAAUAGGAAAUGAACAGAAGGCACACCGG”, the “apparent Kd” value under setting [1] was 33.8 nM and the “apparent Kd” value under setting [2] came out at 46 nM.
Taken in the same sequence, the figures for “UGAAAUCAUGUAGGAUAUGCAUGGCGAAGCUACGCAGAAGGACAUGAGGAUCACCCAUGUGCUAGCUACCGGAUACGGUGGCAA” were 99.1 nM and 230 nM.
On to “CCGCAAAAGCAGGAUAUCGUAUCGGAUACGAUACGAGAAGGGUUUACAUGAGGAUCACCCAUGUUCCUUAGCGG”, for which the “apparent Kd” value turned out to be 31.5 nM under setting [1] and 36 nM under setting [2].
The like results for “CAGCGAAAGUAGAAGGCAGUACUGAUACAGUACUGAGGAUAUACAUGAGGAUCACCCAUGUACUUCAGCUGGAAAUAAAUAAAU” were, in that order, 5.94 nM and 6.97 nM.
The like results for “ACUAAACGAGGAUAUACUGACAGGCCUCAAACAUACAUCAAACAUGAGGAUCACCCAUGUAGAAGGCGUAAACU” were, in that order, 34.5 nM and 25.1 nM.
Taken in the same sequence, the figures for “GCAUGGAAAGUGAGGAUAUACCACUGGAUACAGUGGUAGAAGGCACAUGAGGAUCACCCAUGUUCCUACCAUGC” were 16.9 nM and 71.3 nM.
As for “AAAAAAAAAACUCAGGAUAUAGAUUGUAGAACAUGAGGAUCACCCAUGUAGUGAAAGAAGAGAGACUAGAAGGGAGUAAAAAAAAA”, the “apparent Kd” value reads like this: under setting [3], 85.7 nM; under setting [4], 74.7 nM.
In the case of “GCGCGAAGGUAGGAUAUCCAGGCAUCUUGCCGCGGAGAAGGACCCACAUGAGGAUCACCCAUGUGGUGAUCCUG”, the “apparent Kd” value was determined as 13.5 nM under setting [1] and 14.4 nM under setting [2].
As for “CUUUUGUGAGGAUAUUAGUAGUAAAUAAAUAAAUUUACUACUGAGAAGGCACAUGAGGAUCACCCAUGUUCCUC”, the “apparent Kd” value reads like this: under setting [1], 36.7 nM; under setting [2], 328 nM.
Turning to “CUCAUGUGAGGAUAUGCUGCUCGUCACGAAAGUGAUGAGUAGCAGAAGGUACAUGAGGAUCACCCAUGUAAAUA”, the “apparent Kd” value by setting is: under setting [1], 98.9 nM; under setting [2], 18.8 nM.
Consider “AUGGUUGUCGUAGGAUAUGUAGGAUAUUCCUACAUGAGGAUCACCCAUGUUCGCAUGGAAGAAGGACAGAAGGACGAUGACCAG”, for which the “apparent Kd” value stood at 1020 nM under setting [3] and 9.57 nM under setting [4].
For “UAUAUGUAUGUAGGAUAUGGUAUAUAAAAUAUACCAGAAGGACAUGAGGAUCACCCAUGUAUGAAAUUCCAUAAUAACCGUGUA”, the “apparent Kd” value reads like this: under setting [1], 11.3 nM; under setting [2], 11 nM.
Taken in the same sequence, the figures for “UUAAAUCAUGUAGGAUAUGCAUGGCGAAGCUACGCAGAAGGACAUGAGGAUCACCCAUGUGCUAGCGUCUGGAAACAGAUGCAA” were 56 nM and 269 nM.
As to “GGGUCCAACACAGGAUAUGCUGGACUUUGUCCAGCAGAAGGGUGAAGAACAUGAGGAUCACCCAUGUGGAUCCAUAUAUUUAAU”, the “apparent Kd” value came out at 236 nM under setting [3] and 17.9 nM under setting [4].
Taken in the same sequence, the figures for “UUUUCCAGGCAGAAGGGUCCUCACAUGAGGAUCACCCAUGUAAACGUGGAUAGGAUAUGCCACUGGGCUCGAUAAGAGUGGUUC” were 640 nM and 128 nM.
For the sequence “GUCAUACAUGAGGAUCACCCAUGUAAGGAUAUGCUAGCGGUCGGCUGACUGACUGCUAGCAGAAGGUACAUGAU”, the “apparent Kd” value was determined as 64.1 nM under setting [1] and 90 nM under setting [2].
“GUUUACGUAGAAGGAUAUACAUUUGACAUCCUGAUGCACGCAAUACUCACAUGAGGAUCACCCAUGUAGAAGGUCUGCGAAAGA”: the “apparent Kd” value is, setting by setting: under setting [1], 15.5 nM; under setting [2], 24.8 nM.
For “GUGCGGUAGGAGAAGGACGGAGGCUUCUUUUCAUACAUGAGGAUCACCCAUGUAGGAUAUCCUACCUCACGCGGCCUCCUUCUG”, the “apparent Kd” value was 4.77 nM under setting [1] and 4.99 nM under setting [2].
Consider “GGAUCAUAUGUCAGGAUAUGCAGGUCCUUGGAUCUGCAGAAGGGACAUGAGGAUCACCCAUGUCAUGAAGAUCC”, for which the “apparent Kd” value was 35.6 nM under setting [1] and 202 nM under setting [2].
Taken in the same sequence, the figures for “AAAAAACAUGAGGAUCACCCAUGUGAGGAUAUUGGUAUUCAGGGUAUAAUCUCAAUAGCGAGAAGGCGCAUAAA” were 43.6 nM and 44.3 nM.
Taken in the same sequence, the figures for “GGGCAACAUGAGGAUCACCCAUGUCAGGAUAUUGGGCCGGGCCCGAAAGGGCCCGGAACAAGAAGGGACAGCCC” were 23.5 nM and 24.5 nM.
Taken in the same sequence, the figures for “UGUGUCCGUAGAGGAUAUCCGGGCGUUCGGCUAGGAGAAGGCUGCGACACAUGAGGAUCACCCAUGUAGGUUGUGUCUCUCUAC” were 51.6 nM and 275 nM.
For “CAGCGCUGUCGAGAGGAUAUGCAGUGAUGGACAUGAGGAUCACCCAUGUUAGCGAUAGCAUUACGGUAGAAGGCUCUACAGCUGC”, the “apparent Kd” value reads like this: under setting [3], 18 nM; under setting [4], 15.1 nM.

Source of the values: the EternaBench riboswitch data.
